Results: ChEMBL document CHEMBL1156265, “Furo[2,3-b]pyridine-based cannabinoid-1 receptor inverse agonists: synthesis and biological evaluation. Part 1” (Bioorg Med Chem Lett, 2010)
The source made the active and inactive calls. The rule behind the calls is not given here.

Columns and labels:
Rattus norvegicus [1] = experiment: Reduction of body weight in rat at 1 mg/kg, po after 13 days relative to control; format: functional; set-up: scale not given: the % may be the effect or the level left
Procedure, shortened: (§1)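 Chronic study in diet-induced obese rats with daily oral dosing at 1 mg/kg (for some compounds 0.1 and 0.3 mg/kg as well). Body weight change and cumulative food intake suppression were measured relative to vehicle. The 14-day study ended 18 h after the day-14 dose; one study ended on day 13.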

Rattus norvegicus [2] = experiment: Suppression of cumulative food intake in rat at 1 mg/kg, po after 13 days relative to control; format: functional; procedure, shortened: as §1
Rattus norvegicus [3] = experiment: Reduction of body weight in DIO rat assessed as weight change at 1 mg/kg, po daily measured 18 hrs post dose on day 13; format: functional; set-up: scale not given: the % may be the effect or the level left; procedure, shortened: as §1
[4] = Inhibition of rat GABAA receptor
Procedure, shortened: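 Rat GABA_A ligand-gated ion-channel binding, run within a 175-assay radioligand binding and enzymatic screening panel. IC50 estimated.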

Canis familiaris [5] = experiment: Toxicity in anesthetized dog assessed as change in ECG intervals up to 10 mg/kg, iv relative to control; format: organism-based, Canis lupus familiaris; set-up: dose 10 mg/kg, route intravenous; details: in vivo
Procedure, shortened: (§2)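 Anesthetized dogs received a cumulative IV infusion of 1, 3 and 10 mg/kg, each dose infused over 30 min. Mean arterial pressure, heart rate and ECG intervals including QTc were compared with vehicle-treated animals. Plasma drug level was measured at the end of infusion.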

Canis familiaris [6] = experiment: Toxicity in anesthetized dog assessed as change in heart rate up to 10 mg/kg, iv relative to control; format: organism-based, Canis lupus familiaris; set-up: dose 10 mg/kg, route intravenous; details: in vivo; procedure, shortened: as §2
Canis familiaris [7] = experiment: Toxicity in anesthetized dog assessed as change in mean arterial pressure up to 10 mg/kg, iv relative to control; format: organism-based, Canis lupus familiaris, Artery; set-up: dose 10 mg/kg, route intravenous; details: in vivo; procedure, shortened: as §2
[8] = target: Voltage-gated inwardly rectifying potassium channel KCNH2 (Homo sapiens, UniProt Q12809); experiment: Inhibition of human ERG potassium channel
Canis familiaris [9] = experiment: Plasma concentration in anesthetized dog at up to 10 mg/kg, iv measured at the end of infusion; format: ADME, organism-based, Canis lupus familiaris; set-up: dose 10 mg/kg, route intravenous; details: in vivo; procedure, shortened: as §2
Cytochrome P450 1A2 = target: T1, Cytochrome P450 1A2 (Homo sapiens, UniProt P05177); experiment: Inhibition of CYP1A2; format: ADME
T1 sequence (P05177 whole entry): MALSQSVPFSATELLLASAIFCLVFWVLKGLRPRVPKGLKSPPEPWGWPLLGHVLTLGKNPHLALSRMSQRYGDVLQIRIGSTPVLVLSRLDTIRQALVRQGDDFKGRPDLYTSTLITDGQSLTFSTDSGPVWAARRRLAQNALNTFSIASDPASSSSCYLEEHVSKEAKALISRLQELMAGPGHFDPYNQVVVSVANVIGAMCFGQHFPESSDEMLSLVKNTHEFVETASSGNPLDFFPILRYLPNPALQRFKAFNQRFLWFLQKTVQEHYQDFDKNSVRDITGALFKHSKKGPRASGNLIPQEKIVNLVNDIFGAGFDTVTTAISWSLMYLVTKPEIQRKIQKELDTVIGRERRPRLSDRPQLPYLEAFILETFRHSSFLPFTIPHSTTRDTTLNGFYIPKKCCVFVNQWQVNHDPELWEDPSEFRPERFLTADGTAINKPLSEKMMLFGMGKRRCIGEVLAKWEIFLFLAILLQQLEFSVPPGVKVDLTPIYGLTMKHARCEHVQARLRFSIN
Procedure, shortened: (§3)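 Inhibition of cytochrome P450 isoforms CYP3A4, CYP2C9, CYP2D6, CYP2C19 and CYP1A2, reported as IC50 in µM.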

Cytochrome P450 2C19 = Cytochrome P450 2C19 (Homo sapiens, UniProt P33261); experiment: Inhibition of CYP2C19; format: ADME; procedure, shortened: as §3
Cytochrome P450 2D6 = Cytochrome P450 2D6 (Homo sapiens, UniProt P10635); experiment: Inhibition of CYP2D6; format: ADME; procedure, shortened: as §3
Cytochrome P450 2C9 = Cytochrome P450 2C9 (Homo sapiens, UniProt P11712); experiment: Inhibition of CYP2C9; format: ADME; procedure, shortened: as §3
Cytochrome P450 3A4 = Cytochrome P450 3A4 (Homo sapiens, UniProt P08684); experiment: Inhibition of CYP3A4; format: ADME; procedure, shortened: as §3
[10] = Metabolic stability in rat bile assessed as compound recovery at 1 mg/kg; format: ADME, organism-based; set-up: dose 1 mg/kg; details: read-out: Activity
Procedure, shortened: (§4)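 Radioactivity excreted in bile and urine measured as percent of dose.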

Rattus norvegicus [11] = experiment: Reduction of body weight in rat at 1 mg/kg, po relative to control; format: functional; set-up: scale not given: the % may be the effect or the level left; procedure, shortened: as §1
Rattus norvegicus [12] = experiment: Reduction of body weight in DIO rat assessed as weight change at 1 mg/kg, po after 2 weeks; format: functional, organism-based; set-up: dose 1 mg/kg
Procedure, shortened: (§5)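 DIO rats were dosed orally once daily for 2 weeks at 0.1, 0.3 or 1 mg/kg. Body weight change (g) was compared with vehicle, and the study ended 18 h after the day-14 dose.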

Rattus norvegicus [13] = experiment: Reduction of body weight in DIO rat assessed as weight change at 0.1 mg/kg, po after 2 weeks; format: functional, organism-based; set-up: dose 0.1 mg/kg; procedure, shortened: as §5
Rattus norvegicus [14] = experiment: Reduction of body weight in DIO rat assessed as weight change at 0.3 mg/kg, po after 2 weeks; format: functional, organism-based; set-up: dose 0.3 mg/kg; procedure, shortened: as §5
[15] = Metabolic stability in rat urine assessed as compound recovery at 1 mg/kg; format: ADME, organism-based; set-up: dose 1 mg/kg; details: read-out: Activity; procedure, shortened: as §4
Rattus norvegicus [16] = experiment: Suppression of cumulative food intake in rat at 1 mg/kg, po relative to control; format: functional; procedure, shortened: as §1
Mus musculus [17] = experiment: Suppression of food intake in Cnr1+/+ C57BL/6 mouse at 1 mg/kg, po measured for 18 hrs by overnight food intake study; format: functional
Procedure, shortened: (§6)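 The overnight food intake study used ad libitum fed male mice aged 14–16 weeks, Cnr1+/+ (n = 10) and Cnr1−/− (n = 7). Mice received a single oral dose of 1 mg/kg. Food intake and body weight change were measured over 18 h relative to vehicle-treated mice.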

Mus musculus [18] = experiment: Reduction of body weight in Cnr1+/+ C57BL/6 mouse at 1 mg/kg, po measured for 18 hrs; format: functional; procedure, shortened: as §6
Rattus norvegicus [19] = experiment: Reduction of body weight in DIO rat assessed as weight change at 1 mg/kg, po after 18 hrs; format: functional
Procedure, shortened: (§7)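 Acute study in diet-induced obese rats. A single oral dose was given and rats were monitored for 18 h. Food intake suppression and body weight change were measured relative to vehicle-treated controls.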

Rattus norvegicus [20] = experiment: Suppression of food intake in DIO rat at 1 mg/kg, po relative to control; format: functional; procedure, shortened: as §7
[21] = Bioavailability in rat; format: ADME, organism-based; details: in vivo
[22] = Half life in rat; format: ADME, organism-based; details: in vivo
[23] = Plasma clearance in rat; format: ADME, organism-based
[24] = Ratio of drug level in brain to plasma in rat at 1 mg/kg, iv after 4 hrs; format: ADME, organism-based; set-up: dose 1 mg/kg, route intravenous
[25] = Drug level in rat brain at 1 mg/kg, iv after 4 hrs; format: ADME, organism-based; set-up: dose 1 mg/kg, route intravenous; details: read-out: Drug uptake
[26] = Drug level in rat plasma at 1 mg/kg, iv after 4 hrs; format: ADME, organism-based; set-up: dose 1 mg/kg, route intravenous; details: read-out: Drug uptake
[27] = Bioavailability in dog; format: ADME, organism-based, Canis lupus familiaris; details: in vivo
Procedure, shortened: (§8)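 PK in dog and rhesus macaque. Bioavailability, plasma clearance (mL/min/kg) and terminal half-life derived from plasma drug levels.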

[28] = Half life in dog; format: ADME, organism-based, Canis lupus familiaris; details: in vivo; procedure, shortened: as §8
[29] = Plasma clearance in dog; format: ADME, organism-based, Canis lupus familiaris; procedure, shortened: as §8
Rattus norvegicus [30] = experiment: Reduction of body weight in DIO rat assessed as weight change at 1 mg/kg, po daily measured 18 hrs post dose on day 14; format: functional; procedure, shortened: as §1
[31] = Bioavailability in rhesus monkey; format: ADME, organism-based, Macaca mulatta; details: in vivo; procedure, shortened: as §8
[32] = Half life in rhesus monkey; format: ADME, organism-based, Macaca mulatta; details: in vivo; procedure, shortened: as §8
[33] = Plasma clearance in rhesus monkey; format: ADME, organism-based, Macaca mulatta; procedure, shortened: as §8
[34] = target: GABA-A receptor; agonist GABA site; experiment: Partial agonist activity at human alpha-1-beta-3-gamma-2 GABAA receptor expressed in […] cells; format: functional, cell-based
Procedure, shortened: (§9)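 Whole-cell electrophysiology in Ltk cells expressing human α1β3γ2 GABA_A receptors. EC50 determined, and maximal efficacy expressed relative to the maximum GABA response.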

[35] = target: GABA-A receptor; alpha-1/beta-3/gamma-2 (Homo sapiens) (UniProt P14867+P18507+P28472); experiment: Partial agonist activity at human alpha-1-beta-3-gamma-2 GABAA receptor expressed in […] cells at 3 uM; format: functional, cell-based; procedure, shortened: as §9
Rattus norvegicus [36] = experiment: Toxicity in Sprague-Dawley rat at 30 mg/kg, po by rotarod test; format: organism-based; set-up: dose 30 mg/kg, route oral; details: in vivo
Procedure, shortened: (§10)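 Male Sprague Dawley rats dosed orally at 30 mg/kg. Motor coordination assessed on rotarod, with plasma and brain drug levels measured.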

Plasma [37] = experiment: Drug level in Sprague-Dawley rat plasma at 30 mg/kg, po; format: ADME, organism-based; set-up: dose 30 mg/kg, route oral; details: in vivo, read-out: Drug uptake; procedure, shortened: as §10
Brain [38] = experiment: Drug level in Sprague-Dawley rat brain at 30 mg/kg, po; format: ADME, organism-based; set-up: dose 30 mg/kg, route oral; details: in vivo, read-out: Drug uptake; procedure, shortened: as §10
Plasma [39] = experiment: Drug level in CD1 mouse plasma at 30 mg/kg, po; format: ADME, organism-based; set-up: dose 30 mg/kg, route oral; details: in vivo, read-out: Drug uptake
Brain [40] = experiment: Drug level in CD1 mouse brain at 30 mg/kg, po; format: ADME, organism-based; set-up: dose 30 mg/kg, route oral; details: in vivo, read-out: Drug uptake
Plasma [41] = experiment: Drug level in CD1 mouse plasma at 100 mg/kg, po; format: ADME, organism-based; set-up: dose 100 mg/kg, route oral; details: in vivo, read-out: Drug uptake
Brain [42] = experiment: Drug level in CD1 mouse brain at 100 mg/kg, po; format: ADME, organism-based; set-up: dose 100 mg/kg, route oral; details: in vivo, read-out: Drug uptake
Mus musculus [43] = experiment: Toxicity in CD1 mouse assessed as hyperactive response at 100 mg/kg, po; format: organism-based; set-up: dose 100 mg/kg, route oral; details: in vivo
Mus musculus [44] = experiment: Toxicity in CD1 mouse assessed as ataxia at 100 mg/kg, po; format: organism-based; set-up: dose 100 mg/kg, route oral; details: in vivo
Rattus norvegicus [45] = experiment: Suppression of food intake in DIO rat at 1 mg/kg, po measured 18 hrs post dose on day 14 relative to control

Sequence of Cytochrome P450 2C9 (P11712 whole entry): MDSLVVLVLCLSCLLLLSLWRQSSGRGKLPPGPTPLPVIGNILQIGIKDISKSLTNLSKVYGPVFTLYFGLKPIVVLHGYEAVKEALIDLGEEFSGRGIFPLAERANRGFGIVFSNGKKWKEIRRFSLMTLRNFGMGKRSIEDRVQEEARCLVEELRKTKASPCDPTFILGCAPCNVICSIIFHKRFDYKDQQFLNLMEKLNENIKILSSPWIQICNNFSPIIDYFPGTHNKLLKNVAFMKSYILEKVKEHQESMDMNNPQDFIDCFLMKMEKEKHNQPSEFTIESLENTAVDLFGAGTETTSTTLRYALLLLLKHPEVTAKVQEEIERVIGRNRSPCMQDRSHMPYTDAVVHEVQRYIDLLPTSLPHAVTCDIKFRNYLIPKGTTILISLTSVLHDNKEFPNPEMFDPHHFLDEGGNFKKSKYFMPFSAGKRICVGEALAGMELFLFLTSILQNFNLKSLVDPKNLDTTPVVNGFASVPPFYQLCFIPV
Sequence of Cytochrome P450 2C19 (P33261 whole entry): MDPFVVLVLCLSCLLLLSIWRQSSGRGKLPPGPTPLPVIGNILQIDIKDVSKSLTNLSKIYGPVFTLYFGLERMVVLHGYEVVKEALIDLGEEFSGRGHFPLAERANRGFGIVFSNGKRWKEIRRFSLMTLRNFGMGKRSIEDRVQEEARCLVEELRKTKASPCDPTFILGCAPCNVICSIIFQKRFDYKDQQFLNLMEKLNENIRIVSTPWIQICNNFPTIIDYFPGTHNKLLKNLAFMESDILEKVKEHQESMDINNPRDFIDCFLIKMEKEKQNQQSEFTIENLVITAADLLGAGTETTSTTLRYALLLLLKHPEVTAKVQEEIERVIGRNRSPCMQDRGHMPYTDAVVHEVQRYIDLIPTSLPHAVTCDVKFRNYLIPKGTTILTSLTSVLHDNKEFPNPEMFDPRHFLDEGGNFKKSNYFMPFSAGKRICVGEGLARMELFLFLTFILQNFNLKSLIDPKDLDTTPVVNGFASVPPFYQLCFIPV
Sequence of Cytochrome P450 2D6 (P10635 whole entry): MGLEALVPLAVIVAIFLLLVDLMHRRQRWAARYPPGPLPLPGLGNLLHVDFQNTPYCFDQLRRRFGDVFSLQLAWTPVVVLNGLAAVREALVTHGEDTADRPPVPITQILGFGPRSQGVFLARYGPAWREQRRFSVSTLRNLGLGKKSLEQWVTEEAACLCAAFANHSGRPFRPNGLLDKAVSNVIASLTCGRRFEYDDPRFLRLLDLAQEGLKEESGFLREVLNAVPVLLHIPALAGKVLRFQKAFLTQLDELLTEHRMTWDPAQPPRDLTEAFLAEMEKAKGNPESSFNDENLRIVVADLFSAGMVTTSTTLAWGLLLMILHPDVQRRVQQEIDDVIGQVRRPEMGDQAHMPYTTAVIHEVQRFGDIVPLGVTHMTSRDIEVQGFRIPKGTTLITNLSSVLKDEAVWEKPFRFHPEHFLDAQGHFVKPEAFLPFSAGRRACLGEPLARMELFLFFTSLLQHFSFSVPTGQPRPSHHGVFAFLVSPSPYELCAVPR
Sequence of Cytochrome P450 3A4 (P08684 whole entry): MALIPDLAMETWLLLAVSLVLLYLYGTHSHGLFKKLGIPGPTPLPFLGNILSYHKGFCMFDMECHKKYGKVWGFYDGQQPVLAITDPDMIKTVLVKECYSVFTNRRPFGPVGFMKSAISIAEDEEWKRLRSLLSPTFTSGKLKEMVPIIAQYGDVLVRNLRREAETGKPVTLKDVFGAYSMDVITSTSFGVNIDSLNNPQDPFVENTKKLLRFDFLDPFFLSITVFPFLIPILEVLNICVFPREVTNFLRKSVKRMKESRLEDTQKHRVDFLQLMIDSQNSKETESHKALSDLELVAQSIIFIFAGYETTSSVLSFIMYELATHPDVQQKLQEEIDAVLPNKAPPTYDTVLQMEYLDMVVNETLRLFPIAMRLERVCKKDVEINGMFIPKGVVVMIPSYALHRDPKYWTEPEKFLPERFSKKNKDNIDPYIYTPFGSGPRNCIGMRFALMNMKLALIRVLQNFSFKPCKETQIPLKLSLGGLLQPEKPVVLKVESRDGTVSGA
Sequence of Voltage-gated inwardly rectifying potassium channel KCNH2 (Q12809 whole entry, the tested form may be a part): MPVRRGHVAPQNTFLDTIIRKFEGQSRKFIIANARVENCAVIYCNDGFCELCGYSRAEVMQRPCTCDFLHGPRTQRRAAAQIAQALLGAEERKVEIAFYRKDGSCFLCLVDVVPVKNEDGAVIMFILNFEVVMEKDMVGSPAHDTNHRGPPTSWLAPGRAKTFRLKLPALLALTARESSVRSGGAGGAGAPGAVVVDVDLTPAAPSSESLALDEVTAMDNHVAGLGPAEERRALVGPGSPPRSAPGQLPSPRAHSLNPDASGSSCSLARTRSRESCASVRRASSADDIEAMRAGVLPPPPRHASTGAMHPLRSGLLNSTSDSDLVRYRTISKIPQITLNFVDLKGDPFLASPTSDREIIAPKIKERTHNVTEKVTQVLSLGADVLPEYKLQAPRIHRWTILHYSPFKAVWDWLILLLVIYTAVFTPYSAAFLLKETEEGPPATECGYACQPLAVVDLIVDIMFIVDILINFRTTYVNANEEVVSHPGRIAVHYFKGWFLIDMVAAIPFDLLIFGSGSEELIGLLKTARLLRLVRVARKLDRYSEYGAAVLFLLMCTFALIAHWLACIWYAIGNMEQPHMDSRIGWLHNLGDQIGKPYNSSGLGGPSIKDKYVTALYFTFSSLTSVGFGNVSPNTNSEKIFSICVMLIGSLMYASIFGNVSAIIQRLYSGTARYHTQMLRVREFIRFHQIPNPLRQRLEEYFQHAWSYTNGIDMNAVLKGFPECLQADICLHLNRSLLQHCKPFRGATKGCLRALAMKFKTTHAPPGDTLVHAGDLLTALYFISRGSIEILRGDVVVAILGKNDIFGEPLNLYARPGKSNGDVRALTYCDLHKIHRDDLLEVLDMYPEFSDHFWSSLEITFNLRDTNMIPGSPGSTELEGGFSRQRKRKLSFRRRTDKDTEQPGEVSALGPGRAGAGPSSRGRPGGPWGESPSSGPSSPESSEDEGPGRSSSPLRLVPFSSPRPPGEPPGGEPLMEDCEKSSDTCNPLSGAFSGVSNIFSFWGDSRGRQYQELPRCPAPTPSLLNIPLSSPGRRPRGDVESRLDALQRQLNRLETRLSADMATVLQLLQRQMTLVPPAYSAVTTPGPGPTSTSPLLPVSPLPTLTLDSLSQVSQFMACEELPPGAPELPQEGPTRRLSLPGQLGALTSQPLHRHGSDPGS

## C[C@H](NC(=O)C(C)(C)Oc1ccc(C(F)(F)F)cn1)[C@@H](Cc1ccc(Cl)cc1)c1cccc(C#N)c1 [TARANABANT]
Rattus norvegicus [1]
  Activity: 6%
Rattus norvegicus [2]
  Activity: 21%
Rattus norvegicus [3]
  Activity: 6%

## CC(C)(O)C(=O)c1oc2nc(-c3ccccc3Cl)c(-c3ccc(Cl)cc3)cc2c1NC(=O)CO
[4]
  IC50: 1.8 µM
Canis familiaris [5]
  Activity: Non-toxic
Canis familiaris [6]
  Activity: Non-toxic
Canis familiaris [7]
  Activity: Non-toxic
[8]
  IC50: 6.6 µM
Canis familiaris [9]
  concentration: 50000 nM
Cytochrome P450 1A2
  IC50: > 100 µM
Cytochrome P450 2C19
  IC50: 43 µM
Cytochrome P450 2D6
  IC50: 73 µM
Cytochrome P450 2C9
  IC50: 17 µM
Cytochrome P450 3A4
  IC50: 98 µM
[10]
  dose excreted: 87%
Rattus norvegicus [11]
  Activity: 4.3%
Rattus norvegicus [12]
  Activity: Active
Rattus norvegicus [13]
  Activity: inactive
Rattus norvegicus [14]
  Activity: Active
[15]
  dose excreted: 5%
Rattus norvegicus [16]
  Activity: 24%
Mus musculus [17]
  Activity: 53%
Mus musculus [18]
  Activity: -0.79 g
Rattus norvegicus [19]
  Activity: -7 g
Rattus norvegicus [20]
  Activity: 47%
[21]
  bioavailability: 64%
[22]
  half-life: 7.5 h
[23]
  clearance: 8.6 mL/min/kg
[24]
  Kp at 4 h: 0.64
[25]
  concentration at 4 h: 94 nM
[26]
  concentration at 4 h: 147 nM
[27]
  bioavailability: 9%
[28]
  half-life: 1.8 h
[29]
  clearance: 33 mL/min/kg
Rattus norvegicus [30]
  Activity: -2 g
[31]
  bioavailability: 50%
[32]
  half-life: 17 h
[33]
  clearance: 2.1 mL/min/kg
[34]
  EC50: 0.7 µM
[35]
  Efficacy: 18%
Rattus norvegicus [36]
  Activity: Non-toxic
Plasma [37]
  concentration: 500 nM
Brain [38]
  concentration: 500 nM
Plasma [39]
  concentration: 7000 nM
Brain [40]
  concentration: 2300 nM
Plasma [41]
  concentration: 24000 nM
Brain [42]
  concentration: 6500 nM
Mus musculus [43]
  Activity: Toxic
Mus musculus [44]
  Activity: Toxic
Rattus norvegicus [45]
  Activity: 24%
